Calls of active or inactive are those of the source. The rule behind the calls is not given here. Where a SMILES comes first, the peptide text is derived from it. [ ]: non-standard residue; d: D form. Phe(4-Cl) = N[C@@H](Cc1ccc(Cl)cc1)C(=O)O; Phe(3-F) = N[C@@H](Cc1cccc(F)c1)C(=O)O; Phe(2-F) = N[C@@H](Cc1ccccc1F)C(=O)O; Arg(Me) = CNC(=N)NCCC[C@H](N)C(=O)O; Pip = O=C(O)[C@@H]1CCCCN1; NMeA = CN[C@@H](C)C(=O)O; Thz = O=C(O)[C@@H]1CSCN1; dNMeA = CN[C@H](C)C(=O)O; Aze = O=C(O)[C@@H]1CCN1; 2Abz = Nc1ccccc1C(=O)O; Aib = CC(C)(N)C(=O)O; azaGly = NNC(=O)O; βAla = NCCC(=O)O; Sar = CNCC(=O)O
Legend:
KiSS-1 receptor [1] = target: KiSS-1 receptor (Homo sapiens, UniProt Q969F8); assay: Agonist activity at human KISS1R expressed in CHO/dhfr cells assessed as increase in intracellular Ca2+ levels measured for 180 secs by Fluo 3-AM dye based FLIPR assay; assay type: functional, cell-based
Outline: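 CHO cells expressing human KISS1R; FLIPR recording of ligand-induced [Ca2+]i rise over time. Maximum response taken and expressed as percent of the response to a maximal concentration of metastin(45-54). EC50 = concentration giving half-maximal mobilization, from nonlinear regression of smoothed data. Reported as ratio to the metastin(45-54) EC50.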

KiSS-1 receptor [2] = target: KiSS-1 receptor (Rattus norvegicus, UniProt Q924U1); assay: Agonist activity at rat KISS1R expressed in CHO/dhfr cells assessed as increase in intracellular Ca2+ levels measured for 180 secs by Fluo 3-AM dye based FLIPR assay; assay type: functional, cell-based
Rattus norvegicus = assay: Inhibition of testosterone levels in CD(SD) rat assessed as plasma testosterone level <0.04 ng/ml at 0.03 nmol/hr, sc administered continuously for 6 days through alzet osmotic pump measured after 6 days by radio-immunoassay; assay type: functional, organism-based

Chain of KiSS-1 receptor (Homo sapiens, UniProt Q969F8) (Q969F8 whole entry): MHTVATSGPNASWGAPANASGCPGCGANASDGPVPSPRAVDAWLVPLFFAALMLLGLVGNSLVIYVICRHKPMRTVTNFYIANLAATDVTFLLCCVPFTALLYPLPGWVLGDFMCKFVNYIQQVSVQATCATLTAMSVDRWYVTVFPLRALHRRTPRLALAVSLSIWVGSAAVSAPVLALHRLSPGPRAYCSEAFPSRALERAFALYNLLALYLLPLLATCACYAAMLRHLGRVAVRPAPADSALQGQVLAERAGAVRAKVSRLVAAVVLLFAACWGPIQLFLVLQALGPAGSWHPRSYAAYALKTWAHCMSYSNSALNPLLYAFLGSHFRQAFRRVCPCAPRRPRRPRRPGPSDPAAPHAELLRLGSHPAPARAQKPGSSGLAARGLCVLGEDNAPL
Chain of KiSS-1 receptor (Rattus norvegicus, UniProt Q924U1) (Q924U1 whole entry): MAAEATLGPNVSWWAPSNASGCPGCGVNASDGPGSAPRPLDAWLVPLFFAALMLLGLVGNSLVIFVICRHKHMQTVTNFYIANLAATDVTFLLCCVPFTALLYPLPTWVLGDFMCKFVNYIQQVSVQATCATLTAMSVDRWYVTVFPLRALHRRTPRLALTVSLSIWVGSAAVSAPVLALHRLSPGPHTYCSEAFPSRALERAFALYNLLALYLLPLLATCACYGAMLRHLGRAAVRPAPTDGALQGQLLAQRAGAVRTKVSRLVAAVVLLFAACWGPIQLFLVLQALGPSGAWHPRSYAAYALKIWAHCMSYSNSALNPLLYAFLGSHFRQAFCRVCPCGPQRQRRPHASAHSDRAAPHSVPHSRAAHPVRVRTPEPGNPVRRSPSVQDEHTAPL

Row | Compound | EC50 (KiSS-1 receptor [1]) [nM] | EC50 (KiSS-1 receptor [2]) [nM] | inhibition (Rattus norvegicus)
1 | CNC(=N)NCCC[C@H](NC(=O)[C@H](CC(C)C)NC(=O)NNC(=O)[C@H](Cc1ccccc1)NC(=O)[C@@H](NC(=O)[C@H](CC(N)=O)NC(=O)[C@H](CCC(=O)O)NC(=O)[C@@H](Cc1ccc(O)cc1)NC(C)=O)[C@@H](C)O)C(=O)N[C@@H](Cc1c[nH]c2ccccc12)C(N)=O | 2.8 | 11 | Active
2 | CNC(=N)NCCC[C@H](NC(=O)[C@H](CC(C)C)NC(=O)NNC(=O)[C@H](Cc1ccccc1F)NC(=O)[C@@H](NC(=O)[C@H](CC(N)=O)NC(=O)[C@@H](Cc1c[nH]c2ccccc12)NC(=O)[C@@H](Cc1ccc(O)cc1)NC(C)=O)[C@@H](C)O)C(=O)N[C@@H](Cc1c[nH]c2ccccc12)C(N)=O (Ac-[dY][dW]NT[Phe(2-F)][azaGly]L[Arg(Me)]W-NH2) | 0.65 | 1.8 | 
3 | CNC(=N)NCCC[C@H](NC(=O)[C@H](CC(C)C)NC(=O)NNC(=O)[C@H](Cc1cccc(F)c1)NC(=O)[C@@H](NC(=O)[C@H](CC(N)=O)NC(=O)C(C)(C)NC(=O)[C@@H](Cc1ccc(O)cc1)NC(C)=O)[C@@H](C)O)C(=O)N[C@@H](Cc1c[nH]c2ccccc12)C(N)=O (Ac-[dY][Aib]NT[Phe(3-F)][azaGly]L[Arg(Me)]W-NH2) | 1.2 | 7 | 
4 | CNC(=N)NCCC[C@H](NC(=O)[C@H](CC(C)C)NC(=O)NNC(=O)[C@H](Cc1ccc(Cl)cc1)NC(=O)[C@@H](NC(=O)[C@H](CC(N)=O)NC(=O)[C@@H](Cc1c[nH]c2ccccc12)NC(=O)[C@@H](Cc1ccc(O)cc1)NC(C)=O)[C@@H](C)O)C(=O)N[C@@H](Cc1c[nH]c2ccccc12)C(N)=O (Ac-[dY][dW]NT[Phe(4-Cl)][azaGly]L[Arg(Me)]W-NH2) | 0.56 | 2.8 | 
5 | CNC(=N)NCCC[C@H](NC(=O)[C@H](CC(C)C)NC(=O)NNC(=O)[C@H](Cc1ccccc1)NC(=O)[C@@H](NC(=O)[C@H](CC(N)=O)NC(=O)[C@H](CCCCN)NC(=O)[C@@H](Cc1ccc(O)cc1)NC(C)=O)[C@@H](C)O)C(=O)N[C@@H](Cc1c[nH]c2ccccc12)C(N)=O | 1.6 | 6.8 | Active
6 | CNC(=N)NCCC[C@H](NC(=O)[C@H](CC(C)C)NC(=O)NNC(=O)[C@H](Cc1cccc(F)c1)NC(=O)[C@@H](NC(=O)[C@H](CC(N)=O)NC(=O)[C@@H](Cc1c[nH]c2ccccc12)NC(=O)[C@@H](Cc1ccc(O)cc1)NC(C)=O)[C@@H](C)O)C(=O)N[C@@H](Cc1c[nH]c2ccccc12)C(N)=O (Ac-[dY][dW]NT[Phe(3-F)][azaGly]L[Arg(Me)]W-NH2) | 1.4 | 4.8 | 
7 | CNC(=N)NCCC[C@H](NC(=O)[C@H](CC(C)C)NC(=O)NNC(=O)[C@H](Cc1ccccc1)NC(=O)[C@@H](NC(=O)[C@H](CC(N)=O)NC(=O)[C@@H](CC(C)C)NC(=O)[C@@H](Cc1ccc(O)cc1)NC(C)=O)[C@@H](C)O)C(=O)N[C@@H](Cc1c[nH]c2ccccc12)C(N)=O | 2 | 12 | Active
8 | CNC(=N)NCCC[C@H](NC(=O)[C@H](CC(C)C)NC(=O)NNC(=O)[C@H](Cc1ccc(F)cc1)NC(=O)[C@@H](NC(=O)[C@H](CC(N)=O)NC(=O)[C@@H](Cc1c[nH]c2ccccc12)NC(=O)[C@@H](Cc1ccc(O)cc1)NC(C)=O)[C@@H](C)O)C(=O)N[C@@H](Cc1c[nH]c2ccccc12)C(N)=O | 1.9 | 4.7 | Active
9 | CNC(=N)NCCC[C@H](NC(=O)[C@H](CC(C)C)NC(=O)NNC(=O)[C@H](Cc1cccc(F)c1)NC(=O)[C@@H](NC(=O)[C@H](CC(N)=O)NC(=O)[C@H](Cc1c[nH]c2ccccc12)NC(=O)[C@@H](Cc1ccc(O)cc1)NC(C)=O)[C@@H](C)O)C(=O)N[C@@H](Cc1c[nH]c2ccccc12)C(N)=O (Ac-[dY]WNT[Phe(3-F)][azaGly]L[Arg(Me)]W-NH2) | 0.073 | 1.2 | 
10 | CNC(=N)NCCC[C@H](NC(=O)[C@H](CC(C)C)NC(=O)NNC(=O)[C@H](Cc1ccccc1)NC(=O)[C@@H](NC(=O)[C@H](CC(N)=O)NC(=O)[C@@H](C)N(C)C(=O)[C@@H](Cc1ccc(O)cc1)NC(C)=O)[C@@H](C)O)C(=O)N[C@@H](Cc1c[nH]c2ccccc12)C(N)=O (Ac-[dY][dNMeA]NTF[azaGly]L[Arg(Me)]W-NH2) | 1.8 | 7.3 | 
11 | CNC(=N)NCCC[C@H](NC(=O)[C@H](CC(C)C)NC(=O)NNC(=O)[C@H](Cc1cccc(F)c1)NC(=O)[C@@H](NC(=O)[C@H](CC(N)=O)NC(=O)CNC(=O)[C@@H](Cc1ccc(O)cc1)NC(C)=O)[C@@H](C)O)C(=O)N[C@@H](Cc1c[nH]c2ccccc12)C(N)=O (Ac-[dY]GNT[Phe(3-F)][azaGly]L[Arg(Me)]W-NH2) | 1.1 | 7.4 | 
12 | CNC(=N)NCCC[C@H](NC(=O)[C@H](CC(C)C)NC(=O)NNC(=O)[C@H](Cc1ccccc1)NC(=O)[C@@H](NC(=O)[C@H](CC(N)=O)NC(=O)c1ccccc1NC(=O)[C@@H](Cc1ccc(O)cc1)NC(C)=O)[C@@H](C)O)C(=O)N[C@@H](Cc1c[nH]c2ccccc12)C(N)=O (Ac-[dY][2Abz]NTF[azaGly]L[Arg(Me)]W-NH2) | 5.2 | 47 | 

Continued, in another order:

Row | EC50 (KiSS-1 receptor [1]) [nM] | EC50 (KiSS-1 receptor [2]) [nM] | Compound | inhibition (Rattus norvegicus)
13 | 2.3 | 15 | CNC(=N)NCCC[C@H](NC(=O)[C@H](CC(C)C)NC(=O)NNC(=O)[C@H](Cc1ccccc1)NC(=O)[C@@H](NC(=O)[C@H](CC(N)=O)NC(=O)C1CN(C(=O)[C@@H](Cc2ccc(O)cc2)NC(C)=O)C1)[C@@H](C)O)C(=O)N[C@@H](Cc1c[nH]c2ccccc12)C(N)=O | 
14 | 0.49 | 7 | CNC(=N)NCCC[C@H](NC(=O)[C@H](CC(C)C)NC(=O)NNC(=O)[C@H](Cc1ccccc1)NC(=O)[C@@H](NC(=O)[C@H](CC(N)=O)NC(=O)[C@@H]1Cc2ccccc2CN1C(=O)[C@@H](Cc1ccc(O)cc1)NC(C)=O)[C@@H](C)O)C(=O)N[C@@H](Cc1c[nH]c2ccccc12)C(N)=O | 
15 | 3.3 | 11 | CNC(=N)NCCC[C@H](NC(=O)[C@H](CC(C)C)NC(=O)NNC(=O)[C@H](Cc1ccccc1)NC(=O)[C@@H](NC(=O)[C@H](CC(N)=O)NC(=O)CCNC(=O)[C@@H](Cc1ccc(O)cc1)NC(C)=O)[C@@H](C)O)C(=O)N[C@@H](Cc1c[nH]c2ccccc12)C(N)=O (Ac-[dY][βAla]NTF[azaGly]L[Arg(Me)]W-NH2) | 
16 | 5.8 | 110 | CNC(=N)NCCC[C@H](NC(=O)[C@H](CC(C)C)NC(=O)NNC(=O)[C@H](Cc1ccccc1)NC(=O)[C@@H](NC(=O)[C@H](CC(N)=O)NC(=O)[C@H]1CCCN1C(=O)[C@@H](Cc1ccc(O)cc1)NC(C)=O)[C@@H](C)O)C(=O)N[C@@H](Cc1c[nH]c2ccccc12)C(N)=O | 
17 | 5.5 | 45 | CNC(=N)NCCC[C@H](NC(=O)[C@H](CC(C)C)NC(=O)NNC(=O)[C@H](Cc1ccccc1)NC(=O)[C@@H](NC(=O)[C@H](CC(N)=O)NC(=O)[C@H]1CCCN(C(=O)[C@@H](Cc2ccc(O)cc2)NC(C)=O)C1)[C@@H](C)O)C(=O)N[C@@H](Cc1c[nH]c2ccccc12)C(N)=O | 
18 | 1.2 | 6 | CNC(=N)NCCC[C@H](NC(=O)[C@H](CC(C)C)NC(=O)NNC(=O)[C@H](Cc1ccccc1)NC(=O)[C@@H](NC(=O)[C@H](CC(N)=O)NC(=O)[C@H](C)NC(=O)[C@@H](Cc1ccc(O)cc1)NC(C)=O)[C@@H](C)O)C(=O)N[C@@H](Cc1c[nH]c2ccccc12)C(N)=O | 
19 | 4.9 | 20 | CNC(=N)NCCC[C@H](NC(=O)[C@H](CC(C)C)NC(=O)NNC(=O)[C@H](Cc1ccccc1)NC(=O)[C@@H](NC(=O)[C@H](CC(N)=O)NC(=O)CN(C)C(=O)[C@@H](Cc1ccc(O)cc1)NC(C)=O)[C@@H](C)O)C(=O)N[C@@H](Cc1c[nH]c2ccccc12)C(N)=O (Ac-[dY][Sar]NTF[azaGly]L[Arg(Me)]W-NH2) | 
20 | 2.7 | 16 | CNC(=N)NCCC[C@H](NC(=O)[C@H](CC(C)C)NC(=O)NNC(=O)[C@H](Cc1ccccc1)NC(=O)[C@@H](NC(=O)[C@H](CC(N)=O)NC(=O)[C@@H](C)NC(=O)[C@@H](Cc1ccc(O)cc1)NC(C)=O)[C@@H](C)O)C(=O)N[C@@H](Cc1c[nH]c2ccccc12)C(N)=O | 
21 | 1.9 | 16 | CNC(=N)NCCC[C@H](NC(=O)[C@H](CC(C)C)NC(=O)NNC(=O)[C@H](Cc1ccccc1)NC(=O)[C@@H](NC(=O)[C@H](CC(N)=O)NC(=O)[C@@H]1CCN1C(=O)[C@@H](Cc1ccc(O)cc1)NC(C)=O)[C@@H](C)O)C(=O)N[C@@H](Cc1c[nH]c2ccccc12)C(N)=O (Ac-[dY][Aze]NTF[azaGly]L[Arg(Me)]W-NH2) | Active
22 | 2.3 | 23 | CNC(=N)NCCC[C@H](NC(=O)[C@H](CC(C)C)NC(=O)NNC(=O)[C@H](Cc1ccccc1)NC(=O)[C@@H](NC(=O)[C@H](CC(N)=O)NC(=O)[C@@H]1CSCN1C(=O)[C@@H](Cc1ccc(O)cc1)NC(C)=O)[C@@H](C)O)C(=O)N[C@@H](Cc1c[nH]c2ccccc12)C(N)=O (Ac-[dY][Thz]NTF[azaGly]L[Arg(Me)]W-NH2) | 
23 | 2.8 | 17 | CNC(=N)NCCC[C@H](NC(=O)[C@H](CC(C)C)NC(=O)NNC(=O)[C@H](Cc1ccccc1)NC(=O)[C@@H](NC(=O)[C@H](CC(N)=O)NC(=O)[C@@H]1CCCCN1C(=O)[C@@H](Cc1ccc(O)cc1)NC(C)=O)[C@@H](C)O)C(=O)N[C@@H](Cc1c[nH]c2ccccc12)C(N)=O (Ac-[dY][Pip]NTF[azaGly]L[Arg(Me)]W-NH2) | 
24 | 4.4 | 43 | CNC(=N)NCCC[C@H](NC(=O)[C@H](CC(C)C)NC(=O)NNC(=O)[C@H](Cc1ccccc1)NC(=O)[C@@H](NC(=O)[C@H](CC(N)=O)NC(=O)[C@H](C)N(C)C(=O)[C@@H](Cc1ccc(O)cc1)NC(C)=O)[C@@H](C)O)C(=O)N[C@@H](Cc1c[nH]c2ccccc12)C(N)=O (Ac-[dY][NMeA]NTF[azaGly]L[Arg(Me)]W-NH2) | 
